These results are taken from PubChem BioAssay.

The source made the active and inactive calls.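 How the source made its calls, unless noted: active means potentiation averaged over duplicate wells exceeding buffer-only control mean by more than 3 SD; inactive means the rest.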

Sequence of Potassium voltage-gated channel subfamily KQT member 1 (Homo sapiens) (P51787 whole entry, looked up): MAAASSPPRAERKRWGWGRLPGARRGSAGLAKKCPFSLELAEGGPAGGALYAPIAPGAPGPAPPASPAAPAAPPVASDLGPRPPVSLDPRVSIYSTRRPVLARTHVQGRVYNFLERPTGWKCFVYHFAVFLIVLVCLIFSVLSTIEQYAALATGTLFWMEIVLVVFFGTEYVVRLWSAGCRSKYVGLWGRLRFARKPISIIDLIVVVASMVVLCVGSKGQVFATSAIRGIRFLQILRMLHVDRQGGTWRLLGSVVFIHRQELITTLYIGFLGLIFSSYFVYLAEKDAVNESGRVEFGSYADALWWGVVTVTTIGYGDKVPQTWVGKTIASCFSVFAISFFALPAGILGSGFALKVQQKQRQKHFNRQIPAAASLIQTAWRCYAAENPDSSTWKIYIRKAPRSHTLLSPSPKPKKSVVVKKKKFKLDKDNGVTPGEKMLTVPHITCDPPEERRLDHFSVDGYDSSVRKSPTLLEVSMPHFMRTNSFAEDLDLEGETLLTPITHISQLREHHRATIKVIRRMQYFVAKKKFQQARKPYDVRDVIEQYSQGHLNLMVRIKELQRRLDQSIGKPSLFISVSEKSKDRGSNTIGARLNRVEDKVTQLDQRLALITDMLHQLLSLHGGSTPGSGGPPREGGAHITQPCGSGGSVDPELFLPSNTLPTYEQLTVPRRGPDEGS

Test system in the first test: not listed separately
In words: thallium flux activation in parental CHO cells, counter-screen for KCNQ1 potentiator project (AID 493006;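 active means duplicate-averaged activation above buffer control mean plus 5 SD of those controls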). As to conditions: parental CHO-K1 cells, FluxOR thallium flux, at 10 µM; active compounds read high. The essentials:
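Assay system: Untransfected host CHO-K1 cells with FluxOR thallium dye | Probe or stimulus: Potassium/thallium depolarization pulse | Schedule: Overnight 37 °C plating, 90 min RT dye, 20 min compound | Detection: Kinetic thallium-flux fluorescence | Read-out: Max-minus-min fluorescence over baseline, percent of buffer-to-R-L3 span | Benchmarks: Low control buffer, high control R-L3 activator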
`CCCCOC(=O)c1ccc(NC(=S)NC(=O)c2c(Cl)cnn2C)cc1`: the result was inactive.

With `O=C(NCc1cccc(Cl)c1)c1cccc(OC2CCN(C(=O)C3CC3)CC2)c1`, the result was inactive.

As to `CS(=O)(=O)N1CCN(c2ccccc2NC(=O)CSc2nnc(-c3ccco3)o2)CC1`, the result was inactive.

For the molecule `Cc1noc(C)c1COc1ccc(CC(=O)NCc2ccccc2)cc1`, the result was inactive.

In the case of `N#Cc1ccccc1Oc1ccccc1C=O`, the activation was 143% (active).

For the molecule `C=CCCCN(Cc1ccccc1)S(=O)(=O)c1ccccc1Br`, the outcome was inactive.

Take `Cc1ccccc1-n1c(C)cc(/C=N/NC(=O)c2ccncc2)c1C`: the result was inactive.

Regarding `O=C(NC(=S)N1CCCCCC1)c1ccc(Cl)cc1Cl`, the activation is 148% (active).

Turning to `COc1ccc(N=Nc2ccc(O)c3ncccc23)cc1`, the activation was 176% (active).

Regarding `O=C(CN1CCOCC1)N1CCN(c2nnc(-c3ccccc3)c3ccccc23)CC1`, the outcome was inactive.

Turning to `CCS(=O)(=O)Nc1ccc(C(=O)CC2(O)C(=O)Nc3ccccc32)cc1` (configuration not stated), the outcome was inactive.

Take `N#CC(c1cccc(Cl)c1)c1ccc2c(C(F)(F)F)cc(C(F)(F)F)nc2n1` (configuration not stated): the activation is 144% (active).

On to `Cc1[nH]c(-c2ccccn2)nc(=S)c1Cl`, for which the activation is 244% (active).

For `CCCCCCCCCCCC(=O)NC(Cc1ccc(OC)c([N+](=O)[O-])c1)C(=O)O` (configuration not stated), the activation is 372% (active).

For `S=c1nc[nH]c2c1sc1nc(-c3ccccc3)c3c(c12)CCCC3`, the activation was 456% (active).

With `CCSc1nc(=S)cc(C)[nH]1`, the activation is 340% (active).

With `CCSc1nnc(NS(=O)(=O)c2ccc(OC)cc2)s1`, the result was inactive.

Take `CN1CCN(c2nc(-c3cccs3)cc(C(F)(F)F)n2)CC1`: the activation was 142% (active).

On to `COCCCn1c(=S)[nH]c2sc3c(c2c1=O)CCCS3`, for which the activation was 147% (active).

Regarding `CC(NC(=O)CS(=O)(=O)c1ccccc1)c1ccccc1` (configuration not stated), the result was inactive.

In the case of `COc1cccc(C(=O)NNC(=O)C(=O)Nc2ccc(C)c(Cl)c2)c1`, the activation was 278% (active).

For `O=C(NC(=S)Nc1cccc(Cl)c1N1CCCCC1)c1ccco1`, the activation is 156% (active).

The next test has as its target Potassium voltage-gated channel subfamily KQT member 1 (Homo sapiens) (UniProt P51787). In words: KCNQ1 potassium channel potentiators, confirmation, FluxOR thallium flux, CHO cells, duplicates (AID 493007).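 On outcome: cells depolarized by a potassium plus thallium sulfate stimulus after compound.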 The conditions noted are these: KCNQ1 cell line, FluxOR thallium flux fluorescence, at 10 µM; active compounds read high, % of reference activator effect, buffer zero. Put shortly:
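Material: KCNQ1-expressing CHO cell line; Incubation: FluxOR dye loading 90 min, compound exposure 20 min, room temperature; Detection: FluxOR Tl+ flux fluorescence, 10 s baseline plus 110 s recording; Read-out: percent activation between buffer and R-L3 responses; Control set: buffer-only wells as 0% and R-L3 activator as 100%; Replication: duplicate wells per compound.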
In the case of `CCCn1c(=S)[nH]c2ccc(C(F)(F)F)cc21`, the outcome was inactive.

In the case of `Oc1ccc(C[C@@H]2CNCCN2CCc2cc(C(F)(F)F)cc(C(F)(F)F)c2)cc1`, the result was inactive.

On to `O=[N+]([O-])c1ccc(Nc2ccc(Cl)cc2)nc1`, for which the result was inactive.

In the case of `CCCC(=O)N1CCN(Cc2nc3cc([N+](=O)[O-])ccc3n2C)CC1`, the result was inactive.

Consider `COc1ccc(C)cc1-n1c(C)cc(C=O)c1C`, for which the potentiation was 44% (active).

In the case of `CCCCCC/C(C)=C1/SC(=S)NC1=O`, the potentiation was 264% (active).

On to `O=C(NNC(=O)c1ccc(Cl)c(Cl)c1)c1ccncc1`, for which the potentiation was 18.5% (active).

Regarding `CN(C)c1ccc(-c2nn3c(-c4ccccc4Cl)nnc3s2)cc1`, the result was inactive.

Take `CC(C)OC(=O)c1c(NS(=O)(=O)c2ccccc2)sc2c1CCCC2`: the potentiation is 126% (active).

`COC(=O)c1cn(NC(=O)Cc2ccc(Cl)c(Cl)c2)c(=O)c2ccccc12`: the result was inactive.

For the molecule `Oc1c(N=NC(=S)Nc2ccccc2F)c2ccccc2n1Cc1ccccc1`, the potentiation is 49% (active).

Consider `O=C(NCc1ccccn1)c1ccc(COc2ccc(Cl)cc2)o1`, for which the potentiation was 26.5% (active).

As to `Cc1ccnc(NC(=O)CNC(=O)c2ccc3c(c2)OCO3)c1`, the outcome was inactive.

In the case of `CC1=CC(=O)C=C(C)C1=NOS(=O)(=O)c1ccccc1`, the result was inactive.

On to `COCCCn1c(=S)[nH]c2c(sc3ccccc32)c1=O`, for which the potentiation was 69.5% (active).

Take `O=C1/C(=C/c2cccc(F)c2)SC(=S)N1NS(=O)(=O)c1ccccc1`: the outcome was inactive.

As for `COc1cc(OC)cc(C(=O)NNC(=O)C(=O)Nc2cc(OC)c(Cl)cc2OC)c1`, the potentiation was 64% (active).

On to `Cc1cccc(C(=O)Nc2ccccc2C(=O)NCc2cccnc2)c1`, for which the result was inactive.

`CCCCOC(=O)c1ccc(NC(=S)NC(=O)c2c(Cl)cnn2C)cc1`: the potentiation is 77.5% (active).

On to `O=C(NCc1cccc(Cl)c1)c1cccc(OC2CCN(C(=O)C3CC3)CC2)c1`, for which the result was inactive.

For the molecule `CS(=O)(=O)N1CCN(c2ccccc2NC(=O)CSc2nnc(-c3ccco3)o2)CC1`, the result was inactive.

Consider `Cc1noc(C)c1COc1ccc(CC(=O)NCc2ccccc2)cc1`, for which the result was inactive.

Regarding `N#Cc1ccccc1Oc1ccccc1C=O`, the potentiation is 39.5% (active).

With `C=CCCCN(Cc1ccccc1)S(=O)(=O)c1ccccc1Br`, the outcome was inactive.

Turning to `Cc1ccccc1-n1c(C)cc(/C=N/NC(=O)c2ccncc2)c1C`, the potentiation is 25% (active).

For `O=C(NC(=S)N1CCCCCC1)c1ccc(Cl)cc1Cl`, the outcome was inactive.

Turning to `COc1ccc(N=Nc2ccc(O)c3ncccc23)cc1`, the potentiation was 90% (active).

`O=C(CN1CCOCC1)N1CCN(c2nnc(-c3ccccc3)c3ccccc23)CC1`: the outcome was inactive.

For the molecule `CCS(=O)(=O)Nc1ccc(C(=O)CC2(O)C(=O)Nc3ccccc32)cc1` (configuration not stated), the result was inactive.

Regarding `N#CC(c1cccc(Cl)c1)c1ccc2c(C(F)(F)F)cc(C(F)(F)F)nc2n1` (configuration not stated), the potentiation was 234% (active).

Consider `Cc1[nH]c(-c2ccccn2)nc(=S)c1Cl`, for which the potentiation was 106% (active).

On to `CCCCCCCCCCCC(=O)NC(Cc1ccc(OC)c([N+](=O)[O-])c1)C(=O)O` (configuration not stated), for which the potentiation is 116% (active).

For the molecule `S=c1nc[nH]c2c1sc1nc(-c3ccccc3)c3c(c12)CCCC3`, the potentiation is 328% (active).

In the case of `CCSc1nc(=S)cc(C)[nH]1`, the potentiation is 172% (active).

In the case of `CCSc1nnc(NS(=O)(=O)c2ccc(OC)cc2)s1`, the outcome was inactive.

Consider `CN1CCN(c2nc(-c3cccs3)cc(C(F)(F)F)n2)CC1`, for which the outcome was inactive.

For `COCCCn1c(=S)[nH]c2sc3c(c2c1=O)CCCS3`, the potentiation is 30.5% (active).

Regarding `CC(NC(=O)CS(=O)(=O)c1ccccc1)c1ccccc1` (configuration not stated), the result was inactive.

For `COc1cccc(C(=O)NNC(=O)C(=O)Nc2ccc(C)c(Cl)c2)c1`, the potentiation was 99% (active).

For `O=C(NC(=S)Nc1cccc(Cl)c1N1CCCCC1)c1ccco1`, the potentiation was 148% (active).
